SUMO1 PPI mod = modulators of human SUMO1-mediated protein-protein interactions; SUMO1 binding to a labelled peptide, TR-FRET, 1 h; P63165; inhibition, % at 20 µM; hit rate 0.33% among 360,000; AID 602429; in the data active = inhibition above about 37%
Target sequence (P63165 whole entry, looked up): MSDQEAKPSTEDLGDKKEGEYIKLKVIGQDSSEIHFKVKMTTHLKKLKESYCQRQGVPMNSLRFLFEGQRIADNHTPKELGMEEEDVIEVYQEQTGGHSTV
STEP inh = STEP (human) phosphatase inhibition | AID 588621 | inhibition, % at 20 µM | hit rate 0.25% among 360,000 | P54829 | recombinant STEP, OMFP fluorogenic substrate, fluorescence;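 active = inhibition at 20 µM, scaled per plate between control wells, above about 37%, limit read from the data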
Target sequence (P54829 whole entry, looked up): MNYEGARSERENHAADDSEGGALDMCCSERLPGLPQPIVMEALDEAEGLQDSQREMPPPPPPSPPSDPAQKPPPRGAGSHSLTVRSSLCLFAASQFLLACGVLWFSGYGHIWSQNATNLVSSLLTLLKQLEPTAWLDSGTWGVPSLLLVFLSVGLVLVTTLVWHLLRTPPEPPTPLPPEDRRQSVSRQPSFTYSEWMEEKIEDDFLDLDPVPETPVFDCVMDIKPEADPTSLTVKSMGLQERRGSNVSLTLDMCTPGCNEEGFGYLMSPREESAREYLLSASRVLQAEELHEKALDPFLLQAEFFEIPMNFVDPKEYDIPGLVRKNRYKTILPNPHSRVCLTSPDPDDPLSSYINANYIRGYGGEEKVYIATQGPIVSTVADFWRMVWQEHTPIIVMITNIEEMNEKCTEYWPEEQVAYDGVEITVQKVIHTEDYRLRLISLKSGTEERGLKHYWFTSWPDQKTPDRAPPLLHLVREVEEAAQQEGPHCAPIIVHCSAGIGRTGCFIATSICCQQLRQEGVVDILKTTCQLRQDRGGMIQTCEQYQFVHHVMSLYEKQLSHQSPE
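Assay system: isolated STEP enzyme. Buffer or medium: pH 6.0 Bis-Tris with DTT and Tween 20. Also added: fluorogenic phosphatase substrate OMFP at 25 µM final. Dosing: 20 µM, 1% DMSO. Timing: 20 min reaction, room temperature, in the dark. Measured by: fluorescence intensity, excitation 480 nm, emission 540 nm. Evaluation: normalized % inhibition.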
NadD inh = NadD (S. aureus) enzyme inhibition; purified NadD enzyme, colorimetric absorbance read-out; inhibition, % at 20 µM; hit rate 0.78% among 360,000; in the data active = inhibition above about 26%
LMPTP block = LMPTP (human) inhibition | hit rate 0.22% among 360,000 | recombinant LMPTP-A, OMFP fluorogenic substrate, fluorescence intensity | AID 651560 | inhibition, % at 20 µM;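 active = compounds that cut the enzyme signal by at least half of the control window in the single-dose screen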
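Test system – LMPTP-A phosphatase enzyme · Quantity – 0.625 nM LMPTP-A final · Reagent – OMFP substrate, 400 µM final · Dosing – one test concentration per compound, 20 µM, with 3% DMSO overall · Timing – 50 min enzyme reaction at room temperature, protected from light · Detection – fluorescence intensity · Controls – substrate-only low control, DMSO enzyme-plus-substrate high control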
DNMT1 inh = inhibitors of human DNMT1 | DNMT1 molecular beacon, Hinp1I cleavage, fluorescence | inhibition (reported as % activation of signal), % at 10 µM | hit rate 0.83% among 360,000 | AID 588458; in the data active = inhibition above about 50%
Scp-1 inhibitor = Scp-1 (human) phosphatase inhibition | inhibition, % at 20 µM | Q9GZU7 | Recombinant Scp1, phosphopeptide, malachite green phosphate absorbance | hit rate 0.88% among 340,000;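 active = inhibition above about 50% at 20 µM, limit read from the data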
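assay system = SCP-1 phosphatase catalytic domain, residues 76-261 | buffer or medium = 50 mM Tris acetate pH 5.5, 0.005% Tween-20, 10 mM MgCl2 | incubation = enzyme reaction 45 min at room temperature, colour 5 min, stabilisation 30 min | signal = Phosphate-binding colour reagent, absorbance read at 630 nm | measure = % inhibition at 20 µM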
Beacon interf DR = counter-screen for DNMT1 inhibitors: spectral interference, dose response | shares compounds with DNMT1 inh | 200 tested, under 10 active | AID 602382 | molecular beacon fluorescence | IC50, µM; call rule not given here
DNMT1 inh conf = confirmation of human DNMT1 inhibitors. hit rate 8% among 2,300. DNMT1 molecular beacon HinP1I cleavage, fluorescence. inhibition, % at 10 µM. shares compounds with DNMT1 inh;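 active = average inhibition of at least 30% in the single-concentration confirmation test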
Beacon interf = beacon fluorescence artifact counter-screen; shares compounds with DNMT1 inh; hit rate 1% among 2,300; DNMT1 molecular beacon spectral interference counterscreen, fluorescence 485/520; activation (fluorescence interference), % at 10 µM;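 active = activation of at least 30% at 10 µM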;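 also: DNMT1 catalytic domain with a HinP1I cleavage step and a FAM/dabcyl DNA beacon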
Large screens that a line does not name were inactive (follow-up assays come after a bar, where shown). Sampled rows, rich in hits. Any-hit rate of the full collection: about 2.4%.

O=C(c1cccc(F)c1)N1CCN(Cc2ccc3c(c2)OCO3)CC1	none
ClN=C1C=CC=CC1=NCl	SUMO1 PPI mod 57, LMPTP block 68, DNMT1 inh 114 (no result: Scp-1 inhibitor) | Beacon interf DR inactive | DNMT1 inh conf 36 | Beacon interf inactive
COc1ccc(NC(=O)c2ccc(Cl)nc2)cc1S(=O)(=O)N1CCOCC1	none
CCCCCCCCCCCCN1[C@@H](CC(=O)OC)c2cc(F)ccc2S1(=O)=O	none
COc1ccc2cc(/C=N/NC(=O)CSCc3ccc([N+](=O)[O-])cc3)c(Cl)nc2c1	DNMT1 inh 64 | DNMT1 inh conf inactive | Beacon interf inactive
COc1ccc(OC)c2sc(NC(=O)c3ccc(Br)s3)nc12	DNMT1 inh 57 | DNMT1 inh conf inactive | Beacon interf inactive
O=C(Cc1ccccc1)NCCN1CCCC1	none
COc1ccc(C(=O)C(=O)N2CCN(c3ccccc3F)CC2)cc1	none (no result: STEP inh, NadD inh, DNMT1 inh, Scp-1 inhibitor)
N=C1/C(=C/c2coc3ccccc3c2=O)C(=O)N=C2SC(c3ccco3)=NN12	DNMT1 inh 65.5, Scp-1 inhibitor 54.2 | Beacon interf DR inactive | DNMT1 inh conf inactive | Beacon interf inactive
C=CCOC(=O)c1cc(-c2ccc(/C=C3\C(=O)NC(=O)C(C#N)=C3C)o2)ccc1Cl	SUMO1 PPI mod 43, NadD inh 69, DNMT1 inh 105, Scp-1 inhibitor 87 | Beacon interf DR inactive | DNMT1 inh conf 97 | Beacon interf inactive
O=C(C1=C(O)C(=O)N(Cc2ccco2)C1c1cccc(O)c1)c1ccco1 (stereo unspecified)	DNMT1 inh 81 | DNMT1 inh conf inactive | Beacon interf inactive
O=C(Nc1cnn(C23CC4CC(CC(C4)C2)C3)c1)c1cnn2c(C(F)(F)F)cc(-c3ccco3)nc12	DNMT1 inh 58 | DNMT1 inh conf inactive | Beacon interf inactive
O=C(O)CCCCN1C(=O)/C(=C\c2ccc(OCc3ccccc3)c(OCc3ccccc3)c2)SC1=S	DNMT1 inh 80.5 | DNMT1 inh conf inactive | Beacon interf inactive
Cc1ccc(C(=O)Nc2sc3c(c2C(=O)NCc2ccco2)CCCC3)cc1	none
Cc1ccccc1-c1cc2nc(C)c(C)c(=O)n2[nH]1	DNMT1 inh 84.3 | DNMT1 inh conf inactive | Beacon interf inactive
O=C(O)C1=NN(c2cc(Cl)c(S(=O)(=O)O)cc2Cl)C(=O)C1	none
CC(/C=N\NC(=O)c1cc(C)oc1C)=C\c1ccccc1	DNMT1 inh 72.0 | DNMT1 inh conf inactive | Beacon interf inactive
COc1ccc(-c2cc(=O)c3c(O)cc(OC4OC(COC5OC(C)C(O)C(O)C5O)C(O)C(O)C4O)cc3o2)cc1O (stereo unspecified)	none
COCCn1c(SCC(=O)Nc2ccc(F)cc2)nc2ccccc2c1=O	DNMT1 inh 83 | DNMT1 inh conf inactive | Beacon interf inactive
CCN(CC)c1ccc(C(NC(C)=O)NC(C)=O)cc1	none
CCCCN(C)CCn1c(=S)[nH]c2ncccc2c1=O	DNMT1 inh 93.6 | DNMT1 inh conf inactive | Beacon interf inactive
CCOc1ccc(/C=N/NC(=O)c2nnn(-c3nonc3N)c2-c2ccc(OCC)cc2)cc1	none
Cc1nn(Cc2ccccc2)c(C)c1NC(=O)CSc1nc(C2CC2)nc2c1cnn2-c1ccccc1	DNMT1 inh 58.4 | DNMT1 inh conf inactive | Beacon interf inactive
O=C(Cn1c2ccccc2c(=O)c2ccccc21)N/N=C/c1ccc(N2CCCC2)c([N+](=O)[O-])c1	none
COCC(=O)N(C)C[C@H]1N[C@@](C)(C(=O)OC)[C@H]2C(=O)N(C)C(=O)[C@@H]12	DNMT1 inh 86 | DNMT1 inh conf inactive | Beacon interf inactive
O=C(OCc1cc(=O)n2ccsc2n1)c1ccccc1NCCO	DNMT1 inh 59.5, Scp-1 inhibitor 58.8 | DNMT1 inh conf inactive | Beacon interf inactive
CN1CCS/C1=C\C=C1/SC(=S)N(CC(=O)O)C1=O	DNMT1 inh 62.9 | DNMT1 inh conf 57.2 | Beacon interf 59.9
COc1ccc(Cl)cc1S(=O)(=O)NC(C)c1cnn(-c2ccccn2)c1C (stereo unspecified)	none (no result: Scp-1 inhibitor)
C#CCn1c(=NC(=O)c2ccc(Br)s2)sc2cccc(OC)c21	DNMT1 inh 51.8 | DNMT1 inh conf inactive | Beacon interf inactive
Cc1cc(C)c2cc(C#N)c(NCCNC(=O)c3cccnc3)nc2c1	none (no result: STEP inh, NadD inh, DNMT1 inh, Scp-1 inhibitor)
O=C1NC[C@H](Cc2ccccc2)N(C[C@H]2CCCN2C[C@H](Cc2ccccc2)N2C[C@H](Cc3ccc(O)cc3)N(CCc3ccccc3)C(=O)C2=O)C1=O	none
Cc1ccccc1CC(=O)NCCN1CCCCC1	DNMT1 inh 79.6 | DNMT1 inh conf inactive | Beacon interf inactive
COc1ccc(C(=O)CC(=O)C(=O)NCCc2cccc(C)c2)cc1	DNMT1 inh 89 | DNMT1 inh conf inactive | Beacon interf inactive
Cc1cc(=O)c(C(=O)Nc2cccc(N3CCCC3=O)c2)nn1-c1ccccc1F	DNMT1 inh 85 | DNMT1 inh conf inactive | Beacon interf inactive
CCCCN(C(=O)c1cc(-c2ccco2)nc2ccccc12)c1c(N)n(CCCC)c(=O)[nH]c1=O	none (no result: Scp-1 inhibitor)
COc1cccc(CN(CC(=O)NCc2ccco2)C(=O)CNS(=O)(=O)c2ccccc2)c1	DNMT1 inh 57 | DNMT1 inh conf inactive | Beacon interf inactive
Cc1ccc(CNC(=O)c2ccc(CNc3c(N4CCCC4)c(=O)c3=O)cc2)cc1	none
Nn1c(SCC(=O)NCCN2C(=O)CSC2=O)nnc1-c1ccc(OC(F)F)cc1	none
CC(O)(c1ccc(F)c(F)c1)c1nc(-c2ccoc2)cs1 (stereo unspecified)	none (no result: Scp-1 inhibitor)
O=C(Cn1cnnn1)OCC(=O)c1ccc(Cl)s1	DNMT1 inh 58 | DNMT1 inh conf inactive | Beacon interf inactive
Cc1nn(Cc2cccc(F)c2)c(C)c1NC(=O)c1c(Cl)cnn1C	none
CCc1ccc(NC(=O)c2noc3c2CCC3)cc1	DNMT1 inh 80 | DNMT1 inh conf inactive | Beacon interf inactive
CSc1nnc2c3cc(C)ccc3n(Cc3ccccc3)c2n1	DNMT1 inh 77 | DNMT1 inh conf inactive | Beacon interf inactive
Cc1nn(C)c(C)c1NC(=O)CSc1nc(Cc2ccccc2)nc2c1cnn2-c1ccccc1	DNMT1 inh 50.6 | DNMT1 inh conf inactive | Beacon interf inactive
Cc1ncc2c(c1OC(=O)c1ccccc1)COC(C)(C)OC2	none
C=C(C)C1(O)OC(=O)C=C1OC (stereo unspecified)	DNMT1 inh 53 | DNMT1 inh conf inactive | Beacon interf inactive

Screening data deposited in PubChem BioAssay by Sanford-Burnham Center for Chemical Genomics.
